Screening data as filed in PubChem.
Hits are enriched below; roughly 3% of the tested compounds scored in any of these assays.
Rad51 HR inh – Rad51 (human) homologous recombination inhibition; Q06609; hRad51 DNA strand exchange, fluorescence dequenching; 200,000 tested, 0.085% active; inhibition, % at 10 µM;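 active = inhibition above 40% at the single screening dose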;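 also: 0% = DMSO control wells and 100% = blanks with heterologous ssDNA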
Target sequence (Q06609 whole entry, looked up): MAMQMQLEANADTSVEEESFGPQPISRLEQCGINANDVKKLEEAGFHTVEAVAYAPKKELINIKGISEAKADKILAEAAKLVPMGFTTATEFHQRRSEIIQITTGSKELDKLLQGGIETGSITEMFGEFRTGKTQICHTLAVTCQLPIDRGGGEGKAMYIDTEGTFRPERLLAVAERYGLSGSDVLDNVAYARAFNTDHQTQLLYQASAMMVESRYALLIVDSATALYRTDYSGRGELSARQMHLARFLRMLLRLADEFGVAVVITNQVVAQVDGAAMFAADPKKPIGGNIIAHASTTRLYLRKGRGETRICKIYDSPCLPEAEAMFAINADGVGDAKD
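Material: hRad51 filaments on single-stranded DNA; Reagent: Donor/quencher-labelled 47-bp dsDNA substrate; Compound: 10 µM final, single point; Schedule: 37 °C 15-min filament assembly, 30-min compound preincubation, 15-min exchange; Technique: FRET fluorescence, excitation 485 nm, emission 520 nm; Benchmarks: control wells and blank wells on each plate.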
ROMK mod – modulators of human ROMK potassium channel; Tet-inducible ROMK, thallium flux fluorescence; actives lie on both sides; 130,000 tested, 2% active; AID 1918; B-score at 10 µM;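 active = signal ratio slope over the read window, or its plate-corrected B-score, at least 3 SD from the plate mean, either direction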;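 also: B-score of the F/F0 ratio slope over 7 to 12 s after thallium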
Target sequence (P48048 whole entry, looked up): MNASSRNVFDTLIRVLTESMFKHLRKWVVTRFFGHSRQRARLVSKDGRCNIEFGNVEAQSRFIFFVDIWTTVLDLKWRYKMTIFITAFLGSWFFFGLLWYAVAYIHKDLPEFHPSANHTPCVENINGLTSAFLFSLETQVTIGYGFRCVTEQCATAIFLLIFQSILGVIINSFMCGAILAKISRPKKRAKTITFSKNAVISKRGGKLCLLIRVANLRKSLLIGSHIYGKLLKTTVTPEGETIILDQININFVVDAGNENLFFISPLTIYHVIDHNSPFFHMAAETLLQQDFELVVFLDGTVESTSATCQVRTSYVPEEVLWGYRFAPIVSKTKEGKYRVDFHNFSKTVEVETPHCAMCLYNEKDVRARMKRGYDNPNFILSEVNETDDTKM
PKD1 inh – blocks activity of human protein kinase D1. Q15139. PKD1 kinase fluorescence polarization assay. inhibition, % (test concentration not listed). 200,000 tested, 0.056% active. AID 797; in the data active = inhibition above about 50%
KCC2 mod – modulates chloride dependent transport by human KCC2 | Q9H2X9 | KCC2 cells, thallium flux FluoZin-2 fluorescence | B-score of Tl+ flux slope (higher = more flux/activation; lower = inhibition) at 10 µM | 190,000 tested, 2.2% active;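 active = thallium flux slope and its plate-corrected score both differing from the plate sample mean at a set confidence after two filtering rounds, in either direction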;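 also: slope of fluorescence scaled to starting intensity during 10 to 20 s after thallium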
KCC2 sec1 – confirmation of human KCC2 transport modulators; shares compounds with KCC2 mod; HEK293-KCC2, thallium flux, FluoZin2 fluorescence; hits give high values; normalised thallium flux (F/F0 slope) at 10 µM; 3,700 tested, 15% active; AID 1713;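 active = thallium flux slope above the same plate's solvent-only control mean plus 3 SD; inconclusive = the two replicate wells disagree; inactive = no significant difference from solvent-only control wells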
KCC2 bumet counter – thallium flux despite bumetanide block in KCC2 cells, secondary assay 3 | shares compounds with KCC2 mod | HEK293-KCC2 + bumetanide/ouabain, thallium flux FluoZin2; hits give high values | normalized thallium flux at 10 µM | 3,700 tested, 49% active | AID 1714;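 active = thallium entry rate above the same plate's blocked-transporter control wells by more than 3 SD; inconclusive = the two repeat wells disagree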;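 also: raw slope of fluorescence over initial fluorescence between 10 and 20 s after thallium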
KCC2 sec2 – KCC2 (human) modulation, second secondary assay | HEK293-KCC2, thallium flux FluoZin2 fluorescence; actives lie on both sides; F/F0 rise rate, 10–20 s post-thallium | normalized thallium flux at 10 µM | AID 1715 | 3,700 tested, 23% active | shares compounds with KCC2 mod;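 active = thallium flux slope more than 3 SD above or below the plate's solvent-only control mean, mostly below; inconclusive = the two repeat wells disagreed; inactive = no significant shift from solvent-only controls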;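 also: raw slope with 0.1% DMSO as baseline and bumetanide as block control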
HEK293 Tl flux – acts in parental HEK cells, KCC2 counter-screen; 3,700 tested, 46% active; HEK293 parental cells, thallium flux FluoZin2, ouabain; baseline-ratio fluorescence slope, 10–20 s after thallium; shares compounds with KCC2 mod; thallium flux rate (normalised fluorescence) at 10 µM; AID 1716;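 active = thallium flux rate significantly above the same plate's solvent-only control wells, beyond their mean plus 3 SD; inconclusive = the two replicate wells gave conflicting results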
KCC2 retest ouab – modulates human KCC2 on retest with ouabain | shares compounds with KCC2 mod | HEK293-KCC2, thallium flux FluoZin2 fluorescence; bidirectional: low = inhibitor, high = activator | raw Tl+ flux slope (below DMSO = inhibition, above = activation) at 10 µM | 3,700 tested, 48% active | AID 1717;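 active = thallium flux slope beyond 3 SD from same-plate DMSO control mean in most replicates, usually higher, sometimes lower; inconclusive = repeat tests gave conflicting results; inactive = no significant difference from controls in most replicates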;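 also: slope of initial-normalized fluorescence between seconds 10 and 20 after thallium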
HEK counter2 – acts in parental HEK cells, second KCC2 counter-screen; shares compounds with KCC2 mod; thallium flux slope at 10 µM; 3,700 tested, 33% active; HEK293 parental, thallium flux FluoZin-2 fluorescence slope;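 active = thallium flux slope above the same plate's solvent-control mean plus 3 SD in both duplicate wells; inconclusive = duplicate wells that disagreed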;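 also: run without ouabain in cells lacking the KCC2 cotransporter; slope of fluorescence scaled to its starting value between 10 and 20 s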
* = called active by the depositor; ? = inconclusive; · = not tested or not shown.

SMILES	Rad51 HR inh	ROMK mod	PKD1 inh	KCC2 mod	KCC2 sec1	KCC2 bumet counter	KCC2 sec2	HEK293 Tl flux	KCC2 retest ouab	HEK counter2
O=C(Oc1c(Cl)cc(Cl)c2cccnc12)c1cccs1	-9.8	0.00948	7.3	3*	0.00833	0.0299*	0.0344	0.0158*	0.0351*	?
O=C(COc1ccc2ccccc2c1)NNC(=O)c1ccc([N+](=O)[O-])cc1	-3.8	·	-1.7	-2.79	·	·	·	·	·	·
COc1ccc(/C=C2\CCCC(C(=O)C(F)(F)F)=C2O)cc1	3.0	-2.57	-2.4	·	0.00937	0.0243*	0.0301	0.0114*	0.0336*	0.0105*
O=C(O)c1cc([N+](=O)[O-])ccc1N1CCC(Cc2ccccc2)CC1	6.9	·	-1.4	-4.64*	0.0081	?	?	0.00791	0.0152*	0.0107
O=C(CSc1cn(CCNC(=O)c2cccs2)c2ccccc12)NC1CCCC1	-0.7	·	2.5	·	·	·	·	·	·	·
Cc1onc(C(=O)N2CCN(Cc3ccccc3)CC2)c1[N+](=O)[O-]	-4.4	-0.844	-2.4	-4.1*	0.00884	0.00654	?	0.00749	0.0194*	0.0104
Cc1sc2nc(CSc3ncn[nH]3)[nH]c(=O)c2c1C	-1.7	-0.363	-1.6	-1.27	·	·	·	·	·	·
O=C(CCCCCn1c(=S)[nH]c2ccccc2c1=O)NCc1ccc2c(c1)OCO2	-9.3	·	-0.3	0.697	·	·	·	·	·	·
COc1ccc(NC(=O)CSc2nnc(CNC(=O)c3ccco3)o2)c(OC)c1	8.3	0.684	0.9	·	0.0168	0.00516	0.0275	0.00712	0.0162	0.0102
COc1ccc2nc(NC(=O)CNS(=O)(=O)c3cccs3)sc2c1	5.3	0.227	-3.5	·	0.0105	0.00651	0.0313	0.00766	?	?
COCCn1c(C)cc(C(=O)CSc2cc(C)c3ccc(OC)cc3n2)c1C	-5.7	-0.16	-2.1	-0.659	·	·	·	·	·	·
Cn1c(CSc2nc3ccccc3s2)n[nH]c1=S	-3.2	·	10.8	·	?	0.00588	?	0.00713	0.0115*	?
CCOP(=O)(c1ccccc1)c1nc(-c2ccc(F)cc2)oc1N1CCCCC1 (stereo not drawn)	-1.1	0.539	9.5	-2.91*	0.0104	0.00496	0.0336	?	?	0.0102
C=CCNC(=S)NNC(=O)c1cccc(Br)c1	-1.8	-0.287	-10.8	0.516	·	·	·	·	·	·
CC1(C)CC(=O)C(C(=O)CCCCC(=O)C2C(=O)CC(C)(C)CC2=O)C(=O)C1	-4.8	0.171	-11.0	4.4*	0.0102	0.00596	0.0347	0.00848	0.0199	0.0114
Cc1ccc(NC(=O)COC(=O)/C=C/c2ccccc2)cc1S(=O)(=O)N1CCOCC1	14.8	-0.481	-9.9	-4.07*	?	0.00437	0.0208*	?	0.0116*	0.00906
COc1ccc(NC(=O)Nc2nc3c(s2)CCCC3)cc1	5.8	·	-6.0	0.549	·	·	·	·	·	·
COc1ccccc1C(C)NCC(=O)Nc1c(F)cccc1F (stereo not drawn)	·	-1.09	-1.1	-0.73	·	·	·	·	·	·
NC(=O)COC(=O)c1sc2ccccc2c1Cl	13.7	0.669	-1.7	-0.797	·	·	·	·	·	·
CN(C(=O)CC1C(=O)NCCN1Cc1ccc(F)c(F)c1)C1CCOCC1 (stereo not drawn)	1.5	-0.13	-6.7	0.756	·	·	·	·	·	·
CC(C)NC(=S)N/N=C/c1sc(N2CCCCC2)nc1-c1cccs1	·	1.33	-1.9	3.08*	0.0106	0.0112*	0.0341	0.00988*	0.0249	0.0103
Cc1ccc(SCCNC(=S)Nc2cc(C)ccc2C)cc1	-5.5	-0.457	1.1	·	0.00692	0.00497	0.0291	?	?	0.00898
COc1ccc(OCC(=O)NC(=S)NNC(=O)COc2ccc(Br)cc2Cl)cc1	-9.6	0.973	5.2	12.6*	0.0112	0.0255*	0.0333	0.0186*	0.0265	0.0129*
O=[N+]([O-])c1ccc(C2Oc3ccccc3C3CC(c4ccccc4)=NN32)s1 (stereo not drawn)	-5.0	-0.407	-0.9	1.83	·	·	·	·	·	·
CN(C)S(=O)(=O)N(CC(=O)NCCSCc1ccccc1)c1ccccc1	20.4	-0.524	-3.1	-3.71*	0.00624	0.006*	0.0243*	0.00707	?	0.01
SMILES	Rad51 HR inh	ROMK mod	PKD1 inh	KCC2 mod	KCC2 sec1	KCC2 bumet counter	KCC2 sec2	HEK293 Tl flux	KCC2 retest ouab	HEK counter2
CCn1cc(C(=O)NNC(=O)c2ccc(Cl)cc2)c(=O)c2ccc(C)nc21	13.1	-0.0111	0.6	0.0674	·	·	·	·	·	·
O=C(C1CC(c2ccccc2O)=NO1)N1CCc2ccccc2C1 (stereo not drawn)	-6.0	-1.7	1.0	-3.22*	0.00677	0.00533	?	0.008	0.0177	0.0107
COc1ccc(N(CC(=O)Nc2ccc(C)c(C)c2)S(=O)(=O)c2c(C)n[nH]c2C)cc1	·	·	-12.4	·	0.00671	?	0.0256*	0.00699	?	0.0109
CCS(=O)(=O)Nc1cccc(C2=NN(S(=O)(=O)CC)C(c3ccccc3)C2)c1 (stereo not drawn)	-1.7	·	-1.6	-0.827	·	·	·	·	·	·
O=C(CSc1ccc(-c2ccccc2)nn1)N1CCCc2ccccc21	3.8	·	-0.6	-4.66*	0.00754	0.00533	0.0207*	0.00708	?	0.0106
Cc1ccc(S(=O)(=O)NCc2csc(-c3cccs3)n2)cc1	14.8	0.0986	·	-2.12*	0.0054	0.00354	0.0224*	0.0063	0.012*	?
COCCNC(=S)N/N=C1\CC(C)CC(C)(C)C1 (stereo not drawn)	4.2	-0.942	0.2	-0.499	·	·	·	·	·	·
COn1cnnc1-c1ccccc1	5.7	0.0522	-9.7	·	0.00649	0.0046	0.0313	0.00757	0.0175	0.01
O=C(C1CCCN(S(=O)(=O)c2cccs2)C1)N1CCc2ccccc2C1 (stereo not drawn)	-9.3	·	-8.3	-3.04*	0.00789	0.00614	0.0333	0.00424	0.0156*	0.0112
Cc1ccc(NC(=O)N2CCN(c3ncccc3C(F)(F)F)CC2)cc1	6.8	·	·	-0.209	·	·	·	·	·	·
COc1ccc([N+](=O)[O-])cc1NCc1ccccc1	9.5	·	-4.3	-3.8*	0.0066	0.00407	0.0286	0.00532*	0.0143*	0.00961
Cc1nn(C)cc1-c1n[nH]c(=S)n1-c1ccc(F)cc1	7.5	1.56	-4.8	0.573	·	·	·	·	·	·
Cc1ccccc1-n1nnnc1SCc1ncc(-c2ccccc2)o1	·	·	8.3	-3.37*	0.00677	0.00385	?	?	0.0164	0.0103
Cc1occc1C(=O)Nc1nnc(-c2cccs2)s1	11.4	-0.437	-2.1	2	·	·	·	·	·	·
CCC1CCCCN1C(=O)c1c[nH]c2ccc(S(=O)(=O)N(C)c3ccc(Cl)cc3)cc2c1=O (stereo not drawn)	-7.8	-1.57	7.4	·	0.0164	?	?	0.00654	0.0154	0.0092
